Laboratory results as given in ChEMBL document CHEMBL1268850, “Search for antifungal compounds from the wood of durable tropical trees” (2010).
In brackets after ≈: the same amount, converted by molar mass.

Assays:
[1] = system: Trichophyton rubrum; experiment: Antifungal activity against Trichophyton rubrum LMGO 08 after 5 days microdilution technique; format: functional; settings: LMGO 08, 120 h
Method in brief: (§1)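 Dermatophytes were maintained on potato dextrose agar and subcultured 5 days at 28 °C before testing. Microdilution followed CLSI M38-A, with extracts at 500 to 0.98 µg/mL and pure compounds at 256 to 0.5 µg/mL. Fluconazole and itraconazole were the references. Plates were incubated at 32 °C and read after 5 days. MIC is the lowest concentration preventing visible growth, in triplicate.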

[2] = system: Candida albicans; experiment: Antifungal activity against Candida albicans LMGO 102 after 5 days microdilution technique; format: functional; settings: LMGO 102, 120 h
Method in brief: (§2)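 Yeasts were kept on potato dextrose agar and subcultured 2 days at 28 °C before testing. Broth microdilution followed CLSI M27-A2. Crude extracts were tested at 500 to 0.98 µg/mL and pure compounds at 256 to 0.5 µg/mL. Fluconazole (64 to 0.125 µg/mL) and itraconazole (16 to 0.031 µg/mL) served as references. Plates were incubated at 32 °C. MIC is the lowest concentration with no visible growth, in triplicate.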

[3] = system: Trichophyton rubrum; experiment: Antifungal activity against Trichophyton rubrum LMGO 06 after 5 days microdilution technique; format: functional; settings: LMGO 06, 120 h; method in brief: as §1
[4] = system: Cryptococcus gattii species complex; experiment: Antifungal activity against Cryptococcus gattii LMGO L1 after 5 days microdilution technique; format: functional, Cryptococcus bacillisporus; settings: LMGO L1, 120 h; method in brief: as §2
[5] = system: Trichophyton rubrum; experiment: Antifungal activity against Trichophyton rubrum LMGO 4218 after 5 days microdilution technique; format: functional; settings: LMGO 4218, 120 h; method in brief: as §1
[6] = system: Microsporum canis; experiment: Antifungal activity against Microsporum canis LMGO 22 after 5 days microdilution technique; format: functional; settings: LMGO 22, 120 h; method in brief: as §1
[7] = system: Candida parapsilosis; experiment: Antifungal activity against Candida parapsilosis LMGO 05 after 2 days microdilution technique; settings: Lodderomyces parapsilosis, LMGO 05, 48 h
[8] = system: Trichophyton mentagrophytes; experiment: Antifungal activity against Trichophyton mentagrophytes LMGO 1931 after 5 days microdilution technique; format: functional; settings: LMGO 1931, 120 h; method in brief: as §1
[9] = system: Nakaseomyces glabratus; experiment: Antifungal activity against Candida glabrata LMGO 44 after 5 days microdilution technique; format: functional; settings: LMGO 44, 120 h; method in brief: as §2
[10] = system: Nannizzia gypsea; experiment: Antifungal activity against Microsporum gypseum LMGO 10 after 5 days microdilution technique; format: functional; settings: LMGO 10, 120 h; method in brief: as §1
[11] = system: Nannizzia gypsea; experiment: Antifungal activity against Microsporum gypseum LMGO 533 after 5 days microdilution technique; format: functional; settings: LMGO 533, 120 h; method in brief: as §1
[12] = system: Candida albicans; experiment: Antifungal activity against Candida albicans ATCC 10231 after 5 days microdilution technique; format: functional; settings: ATCC 10231, 120 h; method in brief: as §2
[13] = system: Microsporum canis; experiment: Antifungal activity against Microsporum canis LMGO 02 after 5 days microdilution technique; format: functional; settings: LMGO 02, 120 h; method in brief: as §1
[14] = system: Candida parapsilosis; experiment: Antifungal activity against Candida parapsilosis ATCC 22019 after 5 days microdilution technique; format: functional; settings: Lodderomyces parapsilosis, ATCC 22019, 120 h; method in brief: as §2
[15] = system: Pichia kudriavzevii; experiment: Antifungal activity against Candida krusei LMGO 174 after 5 days microdilution technique; format: functional; settings: LMGO 174, 120 h; method in brief: as §2
[16] = system: Trichophyton mentagrophytes; experiment: Antifungal activity against Trichophyton mentagrophytes LMGO 09 after 5 days microdilution technique; format: functional; settings: LMGO 09, 120 h; method in brief: as §1
[17] = system: Candida albicans; experiment: Antifungal activity against Candida albicans LMGO 102 after 2 days microdilution technique; settings: LMGO 102, 48 h
[18] = system: Pichia kudriavzevii; experiment: Antifungal activity against Candida krusei LMGO 174 after 2 days microdilution technique; settings: LMGO 174, 48 h
[19] = system: Candida albicans; experiment: Antifungal activity against Candida albicans ATCC 10231 after 2 days microdilution technique; settings: ATCC 10231, 48 h
[20] = system: Cryptococcus gattii species complex; experiment: Antifungal activity against Cryptococcus gattii LMGO L1 after 2 days microdilution technique; settings: LMGO L1, 48 h
[21] = system: Candida parapsilosis; experiment: Antifungal activity against Candida parapsilosis ATCC 22019 after 2 days microdilution technique; settings: Lodderomyces parapsilosis, ATCC 22019, 48 h
[22] = system: Nakaseomyces glabratus; experiment: Antifungal activity against Candida glabrata LMGO 44 after 2 days microdilution technique; settings: LMGO 44, 48 h

| SMILES | MIC [1] | MIC [3] | MIC [5] | MIC [6] | MIC [7] | MIC [8] | MIC [10] | MIC [11] | MIC [13] | MIC [16] | MIC [17] | MIC [18] | MIC [19] | MIC [20] | MIC [21] | MIC [22] | further results |
| --- | --- | --- | --- | --- | --- | --- | --- | --- | --- | --- | --- | --- | --- | --- | --- | --- | --- |
| OC(Cn1cncn1)(Cn1cncn1)c1ccc(F)cc1F [FLUCONAZOLE] | 8 µg/mL (≈ 26.1 µM) | 4 µg/mL (≈ 13.1 µM) | 32 µg/mL (≈ 104 µM) | > 64 µg/mL | 4 µg/mL (≈ 13.1 µM) | 4 µg/mL (≈ 13.1 µM) | 16 µg/mL (≈ 52.2 µM) | 64 µg/mL (≈ 209 µM) | > 64 µg/mL | 16 µg/mL (≈ 52.2 µM) |  |  |  |  |  |  | MIC [2]: 1 µg/mL (≈ 3.27 µM); MIC [4]: > 64 µg/mL; MIC [9]: 4 µg/mL (≈ 13.1 µM); MIC [12]: > 64 µg/mL; MIC [14]: > 64 µg/mL; MIC [15]: 8 µg/mL (≈ 26.1 µM) |
| CCC(C)n1ncn(-c2ccc(N3CCN(c4ccc(OCC5COC(Cn6cncn6)(c6ccc(Cl)cc6Cl)O5)cc4)CC3)cc2)c1=O (centres undefined) [ITRACONAZOLE] | 0.125 µg/mL (≈ 0.177 µM) | 0.125 µg/mL (≈ 0.177 µM) | 0.5 µg/mL (≈ 0.709 µM) | 16 µg/mL (≈ 22.7 µM) | 0.25 µg/mL (≈ 0.354 µM) | 0.5 µg/mL (≈ 0.709 µM) | 0.25 µg/mL (≈ 0.354 µM) | 0.975 µg/mL (≈ 1.38 µM) | 16 µg/mL (≈ 22.7 µM) | 0.25 µg/mL (≈ 0.354 µM) | > 16 µg/mL | 16 µg/mL (≈ 22.7 µM) | 0.5 µg/mL (≈ 0.709 µM) | 2 µg/mL (≈ 2.83 µM) | 0.25 µg/mL (≈ 0.354 µM) | 0.5 µg/mL (≈ 0.709 µM) |  |
| C=CCCCCCCCC[C@@H]1C[C@H](C[C@@H](O)CO)C(=O)O1 [RUBRENOLIDE] | 8 µg/mL (≈ 26.8 µM) | 8 µg/mL (≈ 26.8 µM) | 16 µg/mL (≈ 53.6 µM) | 128 µg/mL (≈ 429 µM) | 32 µg/mL (≈ 107 µM) | 64 µg/mL (≈ 214 µM) | 16 µg/mL (≈ 53.6 µM) | 256 µg/mL (≈ 858 µM) | 16 µg/mL (≈ 53.6 µM) | 8 µg/mL (≈ 26.8 µM) | 16 µg/mL (≈ 53.6 µM) | 64 µg/mL (≈ 214 µM) | 64 µg/mL (≈ 214 µM) | 256 µg/mL (≈ 858 µM) | 32 µg/mL (≈ 107 µM) | 4 µg/mL (≈ 13.4 µM) |  |
| C#CCCCCCCCC[C@@H]1C[C@H](C[C@@H](O)CO)C(=O)O1 [RUBRYNOLIDE] | 32 µg/mL (≈ 108 µM) | 32 µg/mL (≈ 108 µM) | 32 µg/mL (≈ 108 µM) | 64 µg/mL (≈ 216 µM) | 128 µg/mL (≈ 432 µM) | > 256 µg/mL | 32 µg/mL (≈ 108 µM) | 32 µg/mL (≈ 108 µM) | 32 µg/mL (≈ 108 µM) | 32 µg/mL (≈ 108 µM) | 32 µg/mL (≈ 108 µM) | 64 µg/mL (≈ 216 µM) | 128 µg/mL (≈ 432 µM) | 128 µg/mL (≈ 432 µM) | 128 µg/mL (≈ 432 µM) | 32 µg/mL (≈ 108 µM) |  |
